From PMC4026406 (Drug Design, Development and Therapy, 2014)
≈ marks a conversion by molar mass, not a printed value. Values belong to the compound of their own block, whether it stands above or below them.

Assays:
[1] = test system: Candida albicans IFO 0583; experiment: Agar disc diffusion, growth inhibition zone; format: cell-based; details: for inhibitory activity against C. albicans (in words): 200 μg/disc, compared with clotrimazole
Outline: (§1)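 Filter paper discs (8 mm) were loaded with test compound in DMSO at 200 μg/disc, with gentamicin, ampicillin trihydrate and clotrimazole discs at 100 μg/disc. Discs were placed on Müller–Hinton agar plates previously inoculated with IFO strains and incubated at 37°C. Inhibition zone diameters were read after 24 h for bacteria and 48 h for C. albicans.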

[2] = test system: Bacillus subtilis IFO 3007; experiment: Determination of MIC; format: cell-based; details: IFO3007, 24 h, read-out: MIC BS
Outline: (§2)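 Broth two-fold dilution against IFO strains. Test compound and reference agents were dissolved in DMSO at 128 μg/mL and diluted two-fold from 128 to 0.5 μg/mL. Wells were inoculated with organism suspensions at 10^6 CFU/mL and incubated at 36°C for 24 h.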

normal albino mice = experiment: Oral acute toxicity; format: in vivo; details: oral, mice; for LD16 / LD84: mortality at 24 hours
Outline: (§3)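 Albino mice of either sex were dosed in six groups of six. Test compound was given by oral intubation as fresh suspensions (1–12%) in 0.5% aqueous CMC at 250, 500, 750, 1,000, 1,250 and 1,500 mg/kg. Mortality was recorded at 24 h, and LD16, LD50 and LD84 were calculated.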

Oral acute toxicity = format: in vivo, mice; details: both, albino, mouse, in vivo, po
Outline: as §3

[3] = test system: Escherichia coli IFO 3301; experiment: Agar disc diffusion, growth inhibition zone; format: cell-based; details: IFO3301, 24 h, read-out: Diameter of growth inhibition zone EC
Outline: as §1

[4] = test system: Staphylococcus aureus IFO 3060; experiment: Determination of MIC; format: cell-based; details: IFO3060, 24 h, read-out: MIC SA
Outline: as §2

[5] = test system: carrageenan-induced paw edema; experiment: Carrageenan-induced paw edema method in rats; format: in vivo, Sprague Dawley rats; details: for anti-inflammatory potency ratio relative to indomethacin: 40 mg/kg versus indomethacin
Outline: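 Male Sprague Dawley rats (140–190 g, 20–23°C, 2-day acclimatisation) were used in groups of five. Test compound (20 or 40 mg/kg) or indomethacin (5 mg/kg) was given i.p. in 1 mL 0.5% aqueous CMC. One hour later, 0.1 mL 1% carrageenan in saline went into the right hind paw, with saline in the left. Paw volume was measured by water plethysmometer at 4 h. Protection was calculated versus vehicle control and reported as mean ± SEM, Student's t-test.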

[6] = test system: Micrococcus luteus IFO 3232; experiment: Determination of MIC; format: cell-based; details: IFO3232, 24 h, read-out: MIC ML
Outline: as §2

[7] = test system: Escherichia coli IFO 3301; experiment: Determination of MIC; format: cell-based; details: IFO3301, 24 h, read-out: MIC EC
Outline: as §2

[8] = test system: Pseudomonas aeruginosa IFO 3448; experiment: Determination of MIC; format: cell-based; details: IFO3448, 24 h, read-out: MIC PA
Outline: as §2

[9] = test system: Candida albicans IFO 0583; experiment: Determination of MIC; format: cell-based; details: IFO0583, read-out: MIC CA
Outline: as §2

[10] = Candida albicans, IFO0583, 48 h, read-out: Diameter of growth inhibition zone CA

Structure (SMILES): CCOC(=O)CSc1nnc(C23CC4CC(CC(C4)C2)C3)n1-c1ccccc1 [Compound 13, Ethyl 2-[5-(1-adamantyl)-4-phenyl-1,2,4-triazol-3-ylsulfanyl]acetate]
- inhibitory activity against C. albicans (in words) [1]: marginal activity
- zone of inhibition at 200 µg/disc [1, 10]: 12 mm
- MIC [2]: 16 µg/mL (≈ 40.2 µM)
- LD50 as percent of that of indomethacin (normal albino mice): 5.41%
- LD16 (normal albino mice): 499 mg/kg
- LD84 (normal albino mice): 1,435 mg/kg
- LD50 at 24 h (Oral acute toxicity): 924 mg/kg
- zone of inhibition at 200 µg/disc [3]: < 10 mm
- MIC [4]: 4 µg/mL (≈ 10.1 µM)
- anti-inflammatory potency ratio relative to indomethacin [5]: about 15%

- MIC [6]: 2 µg/mL (≈ 5.72 µM)
- MIC [7]: 2 µg/mL (≈ 5.72 µM)
- MIC [8]: 2 µg/mL (≈ 5.72 µM)
- MIC [2]: 0.5 µg/mL (≈ 1.43 µM)
- MIC [4]: 2 µg/mL (≈ 5.72 µM)
Structure (SMILES): CC1(C)S[C@@H]2[C@H](NC(=O)[C@H](N)c3ccccc3)C(=O)N2[C@H]1C(=O)O [Ampicillin, ampicillin, reference compound]
- zone of inhibition at 100 µg/disc [3]: 17 mm

- MIC [2]: 16 µg/mL (≈ 33.2 µM)
Structure (SMILES): CCOC(=O)N1CCN(Cn2nc(C34CC5CC(CC(C5)C3)C4)n(-c3ccccc3)c2=S)CC1 [Compound 6b, Ethyl 4-{[3-(adamantan-1-yl)-4-phenyl-5-sulfanylidene-4,5-dihydro-1H-1,2,4-triazol-1-yl]methyl}piperazine-1-carboxylate]
- zone of inhibition at 200 µg/disc [1, 10]: < 10 mm
- zone of inhibition at 200 µg/disc [3]: < 10 mm

Structure (SMILES): O=C(O)CSc1nnc(C23CC4CC(CC(C4)C2)C3)n1-c1ccccc1 [Compound 14, 2-[5-(1-Adamantyl)-4-phenyl-1,2,4-triazol-3-ylsulfanyl]acetic acid]
- inhibitory activity against C. albicans (in words) [1]: marginal activity
- zone of inhibition at 200 µg/disc [1, 10]: 12 mm
- LD50 as percent of that of indomethacin (normal albino mice): 9.03%
- LD16 (normal albino mice): 295 mg/kg
- LD84 (normal albino mice): 1,338 mg/kg
- LD50 at 24 h (Oral acute toxicity): 554 mg/kg
- zone of inhibition at 200 µg/disc [3]: < 10 mm
- MIC [4]: 8 µg/mL (≈ 21.7 µM)
- anti-inflammatory potency ratio relative to indomethacin [5]: about 15%

Structure (SMILES): COCCSc1nnc(C23CC4CC(CC(C4)C2)C3)n1-c1ccccc1 [Compound 11, 5-(1-Adamantyl)-3-[(2-methoxyethyl)sulfanyl]-4-phenyl-1,2,4-triazole]
- zone of inhibition at 200 µg/disc [1, 10]: < 10 mm
- zone of inhibition at 200 µg/disc [3]: < 10 mm
- reduction in edema at both dose levels ([5]; 20 and 40 mg/kg intraperitoneal, rats): did not show any significant anti-inflammatory activity

Structure (SMILES): CN(C)CCSc1nnc(C23CC4CC(CC(C4)C2)C3)n1C [Compound 9a, 2-{[5-(Adamantan-1-yl)-4-methyl-4H-1,2,4-triazol-3-yl]sulfanyl}-N,N-dimethyl-ethanamine]
- zone of inhibition at 200 µg/disc [1, 10]: < 10 mm
- zone of inhibition at 200 µg/disc [3]: < 10 mm

- MIC [6]: 2 µg/mL (≈ 4.19 µM)
- MIC [7]: 0.5 µg/mL (≈ 1.05 µM)
- MIC [8]: 1 µg/mL (≈ 2.09 µM)
- MIC [2]: 2 µg/mL (≈ 4.19 µM)
- MIC [4]: 2 µg/mL (≈ 4.19 µM)
Structure (SMILES): CNC(C)C1CCC(N)C(OC2C(N)CC(N)C(OC3OCC(C)(O)C(NC)C3O)C2O)O1 (centres unmarked) [Gentamicin, gentamicin, reference compound]
- zone of inhibition at 100 µg/disc [3]: 20 mm

- MIC [9]: 2 µg/mL (≈ 5.8 µM)
Structure (SMILES): Clc1ccccc1C(c1ccccc1)(c1ccccc1)n1ccnc1 [Clotrimazole, clotrimazole, reference compound]
- zone of inhibition at 100 µg/disc [1, 10]: 21 mm
